Data reported in ChEMBL document CHEMBL3045605, “Synthesis and anticancer evaluation of novel 3,5-diaryl-thiazolo[4,5-d]pyrimidin-2-one derivatives” (2013).

What was measured:
Type in all cases: functional
[1] = tested on: MDA-MB-435; test: Anticancer activity against Homo sapiens (human) MDA-MB-435 cells by SRB assay
Outline: (§1)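 Five-dose NCI 60-cell-line panel testing at tenfold dilutions from 10−4 to 10−8 M, with growth read by sulforhodamine B protein staining. For each cell line: GI50 is the molar concentration giving half growth inhibition; TGI is total growth inhibition (cytostatic); LC50 is the molar concentration killing 50% of the initial cells (cytotoxic).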

[2] = tested on: TK-10; test: Anticancer activity against Homo sapiens (human) TK10 cells assessed as cell growth at 10 uM by SRB assay; conditions: read-out: Activity
Outline: (§2)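 NCI 60-cell human tumour panel (leukemia, melanoma, lung, colon, CNS, breast, ovarian, prostate, renal lines) given a single 10−5 M dose. Growth is expressed as percent growth of treated cells relative to untreated controls, with cell growth/viability estimated by sulforhodamine B protein staining.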

[3] = Anticancer activity against Homo sapiens (human) RPMI8266 cells by SRB assay; outline: as §1
[4] = tested on: CAKI-1; test: Anticancer activity against Homo sapiens (human) CAKI-1 cells assessed as cell growth at 10 uM by SRB assay; conditions: read-out: Activity
Outline: (§3)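 NCI 60-cell human tumour panel (nine cancer types) screened at one concentration, 10−5 M. Cell growth estimated by sulforhodamine B protein staining and reported as percent growth of treated cells relative to untreated controls.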

[5] = tested on: HCT-116; test: Anticancer activity against Homo sapiens (human) HCT116 cells by SRB assay
Outline: (§4)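 NCI 60-line panel, five tenfold dilutions from 10−4 to 10−8 M, growth read by sulforhodamine B staining against untreated controls. From the dose–response per line: GI50 (molar concentration giving half growth inhibition), TGI (molar concentration giving total growth inhibition, cytostatic) and LC50 (molar concentration killing 50% of initial cells, cytotoxic).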

[6] = tested on: HL-60(TB); test: Anticancer activity against Homo sapiens (human) HL-60(TB) cells assessed as cell growth at 10 uM by SRB assay; conditions: read-out: Activity
Outline: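 NCI 60-cell-line human tumour panel screen at a single 10−5 M concentration. Cell growth was estimated by sulforhodamine B protein staining. Results are given as percent growth of treated cells relative to untreated controls.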

[7] = tested on: Hs-578T; test: Anticancer activity against Homo sapiens (human) Hs 578T cells assessed as cell growth at 10 uM by SRB assay; conditions: read-out: Activity; outline: as §3
[8] = tested on: SR; test: Anticancer activity against Homo sapiens (human) SR cells by SRB assay
Outline: (§5)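 NCI five-dose follow-up on the 60-line human tumour panel at tenfold dilutions from 10−4 to 10−8 M, with growth read by sulforhodamine B protein assay against untreated controls. For each cell line, GI50 (half growth inhibition), TGI (total growth inhibition) and LC50 (50% death of initial cells) are calculated as molar concentrations.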

[9] = tested on: UACC-62; test: Anticancer activity against Homo sapiens (human) UACC62 cells assessed as cell growth at 10 uM by SRB assay; conditions: read-out: Activity; outline: as §2
[10] = tested on: SF-268; test: Anticancer activity against Homo sapiens (human) SF268 cells by SRB assay; outline: as §1
[11] = tested on: SK-MEL-2; test: Anticancer activity against Homo sapiens (human) SK-MEL-2 cells by SRB assay; outline: as §1
[12] = tested on: ACHN; test: Anticancer activity against Homo sapiens (human) ACHN cells by SRB assay; outline: as §4
[13] = tested on: U-251; test: Anticancer activity against Homo sapiens (human) U251 cells by SRB assay; outline: as §5
[14] = tested on: K562; test: Anticancer activity against Homo sapiens (human) K562 cells by SRB assay; outline: as §4
[15] = tested on: CAKI-1; test: Anticancer activity against Homo sapiens (human) CAKI-1 cells by SRB assay; outline: as §4
[16] = tested on: OVCAR-5; test: Anticancer activity against Homo sapiens (human) OVCAR5 cells by SRB assay; conditions: read-out: pTGI (converted); outline: as §1
[17] = tested on: HOP-62; test: Anticancer activity against Homo sapiens (human) HOP62 cells assessed as cell growth at 10 uM by SRB assay; conditions: read-out: Activity; outline: as §3
[18] = tested on: SF-539; test: Anticancer activity against Homo sapiens (human) SF539 cells assessed as cell growth at 10 uM by SRB assay; conditions: read-out: Activity
Outline: (§6)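 Single-dose screen in the NCI 60-human-tumour-cell-line panel (nine cancer types) at 10−5 M. Cell growth was estimated by sulforhodamine B protein staining and reported as percent growth of treated cells relative to untreated controls.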

[19] = tested on: PC-3; test: Anticancer activity against Homo sapiens (human) PC3 cells assessed as cell growth at 10 uM by SRB assay; conditions: read-out: Activity; outline: as §6
[20] = tested on: Hs-578T; test: Anticancer activity against Homo sapiens (human) Hs 578T cells by SRB assay; outline: as §4
[21] = tested on: OVCAR-3; test: Anticancer activity against Homo sapiens (human) OVCAR3 cells by SRB assay; outline: as §1
[22] = tested on: CCRF-CEM; test: Anticancer activity against Homo sapiens (human) CCRF-CEM cells by SRB assay; outline: as §4
[23] = tested on: HCT-15; test: Anticancer activity against Homo sapiens (human) HCT15 cells by SRB assay; outline: as §4
[24] = tested on: BT-549; test: Anticancer activity against Homo sapiens (human) BT549 cells assessed as cell growth at 10 uM by SRB assay; conditions: read-out: Activity; outline: as §3
[25] = tested on: HOP-92; test: Anticancer activity against Homo sapiens (human) HOP92 cells by SRB assay; outline: as §4
[26] = tested on: SR; test: Anticancer activity against Homo sapiens (human) SR cells assessed as cell growth at 10 uM by SRB assay; conditions: read-out: Activity; outline: as §2
[27] = tested on: SF-295; test: Anticancer activity against Homo sapiens (human) SF295 cells assessed as cell growth at 10 uM by SRB assay; conditions: read-out: Activity; outline: as §6
[28] = tested on: IGROV-1; test: Anticancer activity against Homo sapiens (human) IGROV1 cells assessed as cell growth at 10 uM by SRB assay; conditions: read-out: Activity; outline: as §3
[29] = tested on: IGROV-1; test: Anticancer activity against Homo sapiens (human) IGROV1 cells by SRB assay; outline: as §4
[30] = tested on: UO-31; test: Anticancer activity against Homo sapiens (human) UO31 cells assessed as cell growth at 10 uM by SRB assay; conditions: read-out: Activity; outline: as §2
[31] = tested on: M14; test: Anticancer activity against Homo sapiens (human) M14 cells by SRB assay; outline: as §4
[32] = tested on: COLO 205; test: Anticancer activity against Homo sapiens (human) COLO205 cells by SRB assay; outline: as §4
[33] = tested on: SK-MEL-28; test: Anticancer activity against Homo sapiens (human) SK-MEL-28 cells assessed as cell growth at 10 uM by SRB assay; conditions: read-out: Activity; outline: as §6
[34] = tested on: HT-29; test: Anticancer activity against Homo sapiens (human) HT-29 cells assessed as cell growth at 10 uM by SRB assay; conditions: read-out: Activity; outline: as §3
[35] = tested on: A498; test: Anticancer activity against Homo sapiens (human) A498 cells by SRB assay; outline: as §4
[36] = tested on: MDA-MB-435; test: Anticancer activity against Homo sapiens (human) MDA-MB-435 cells assessed as cell growth at 10 uM by SRB assay; conditions: read-out: Activity; outline: as §6

## O=c1sc2c(Cl)nc(-c3ccccc3)nc2n1-c1ccccc1
[1]
  GI50: 4.9 µM
[1]; read-out: pTGI (converted)
  TGI: 45.7 µM
[2]
  growth at 10 µM: 51%
[3]
  GI50: 44.7 µM
[4]
  growth at 10 µM: -30%
[5]
  GI50: 2.09 µM
[5]; read-out: pLC50 (the source's name) (converted)
  CC50: 9.55 µM
[5]; read-out: pTGI (converted)
  TGI: 4.47 µM
[6]
  growth at 10 µM: 38%
[7]
  growth at 10 µM: 12%
[8]
  GI50: 2.63 µM
[8]; read-out: pTGI (converted)
  TGI: 21.4 µM
[9]
  growth at 10 µM: 62%
[10]
  GI50: 10.5 µM
[10]; read-out: pTGI (converted)
  TGI: 38 µM
[11]
  GI50: 9.12 µM
[11]; read-out: pTGI
  TGI: 43.7 µM
[12]
  GI50: 6.92 µM
[13]
  GI50: 3.72 µM
[13]; read-out: pTGI (converted)
  TGI: 18.6 µM
[14]
  GI50: 4.07 µM
[15]
  GI50: 2.34 µM
  LC50: 46.8 µM
[15]; read-out: pTGI (converted)
  TGI: 5.75 µM
[16]
  TGI: 45.7 µM
[17]
  growth at 10 µM: 15%
[18]
  growth at 10 µM: 52%
[19]
  growth at 10 µM: 11%
[20]
  GI50: 3.31 µM
[20]; read-out: pTGI (converted)
  TGI: 18.6 µM
[21]
  GI50: 1.78 µM
[21]; read-out: pTGI (converted)
  TGI: 79.4 µM
[22]
  GI50: 3.8 µM
[23]
  GI50: 4.68 µM
[24]
  growth at 10 µM: 86%
[25]
  GI50: 3.09 µM
[25]; read-out: pTGI (converted)
  TGI: 67.6 µM
[26]
  growth at 10 µM: 8%
[27]
  growth at 10 µM: 92%
[28]
  growth at 10 µM: -65%
[29]
  GI50: 1.78 µM
  LC50: 18.2 µM
[29]; read-out: pTGI (converted)
  TGI: 4.79 µM
[30]
  growth at 10 µM: -79%
[31]
  GI50: 3.8 µM
[31]; read-out: pTGI (converted)
  TGI: 35.5 µM
[32]
  GI50: 11.2 µM
[33]
  growth at 10 µM: 9%
[34]
  growth at 10 µM: 10%
[35]
  GI50: 3.47 µM
[36]
  growth at 10 µM: 26%
